The source made the active and inactive calls.
Assays:
Format in all cases: functional, organism-based
Saccharomyces cerevisiae = assay: Antifungal activity against Saccharomyces cerevisiae at 1 mM by almar blue dye reduction assay
How it was run: (§1)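 Single-point primary screen at 1 mM using Alamar Blue dye reduction as the growth read-out.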

Bacillus cereus = assay: Antibacterial activity against Bacillus cereus at 1 mM by almar blue dye reduction assay; how it was run: as §1
Bacillus subtilis = assay: Antibacterial activity against Bacillus subtilis at 1 mM by almar blue dye reduction assay; how it was run: as §1
Bacillus anthracis = assay: Antibacterial activity against Bacillus anthracis at 1mM by almar blue dye reduction assay
Pseudomonas aeruginosa = assay: Antibacterial activity against Pseudomonas aeruginosa at 1 mM by almar blue dye reduction assay; how it was run: as §1
Candida albicans = assay: Antifungal activity against Candida albicans at 1 mM by almar blue dye reduction assay; how it was run: as §1
Staphylococcus aureus = assay: Antibacterial activity against Staphylococcus aureus at 1 mM by almar blue dye reduction assay; how it was run: as §1
Cryptococcus neoformans = assay: Antifungal activity against Cryptococcus neoformans at 1 mM by almar blue dye reduction assay; how it was run: as §1
Escherichia coli = assay: Antibacterial activity against Escherichia coli at 1 mM by almar blue dye reduction assay; how it was run: as §1

Measured: Activity

CC(C)NC(=O)[C@H](C)[C@H]1CC[C@@H](C[C@@H](C)n2cc(C#CCN(C)C)nn2)O1
inactive: all assays above

C[C@H](CC1CCC([C@@H](C)C(=O)N2CCN(CC3CCCO3)CC2)O1)n1cc(C#CCNC(=O)OCc2ccccc2)nn1 (single isomer, unassigned)
inactive: all assays above

C[C@H](C[C@@H]1CC[C@H]([C@@H](C)C(=O)N(C)Cc2ccccc2)O1)n1cc(C#CCc2ccccc2)nn1
inactive: all assays above

CCCCN(CC#Cc1cn([C@H](C)C[C@@H]2CC[C@H]([C@@H](C)C(=O)N3CCCC3)O2)nn1)CCCC
inactive: all assays above

COc1cccc(OCC#Cc2cn([C@H](C)C[C@@H]3CC[C@H]([C@@H](C)C(=O)N(C)Cc4ccccc4)O3)nn2)c1OC
inactive: all assays above

C[C@H](C[C@@H]1CC[C@H]([C@@H](C)C(=O)N2CCCC2)O1)n1cc(C#CC2=CCCCC2)nn1
inactive: all assays above

C[C@H](C[C@@H]1CC[C@H]([C@@H](C)C(=O)N(C)Cc2ccccc2)O1)n1cc(C#CCOc2ccc(Br)cc2)nn1
inactive: all assays above

CC(C)NC(=O)[C@H](C)[C@H]1CC[C@@H](C[C@@H](C)n2cc(C#CCN3CCN(c4ccccc4)CC3)nn2)O1
inactive: all assays above

COCCNCC#Cc1cn([C@H](C)C[C@@H]2CC[C@H]([C@@H](C)C(=O)NC(C)C)O2)nn1
inactive: all assays above

CCCCCC#Cc1cn([C@H](C)C[C@@H]2CC[C@H]([C@@H](C)C(=O)N3CCCC3)O2)nn1
inactive: all assays above

C[C@H](C[C@@H]1CC[C@H]([C@@H](C)C(=O)N(C)Cc2ccccc2)O1)n1cc(C#Cc2ccc(C(F)(F)F)cc2)nn1
inactive: all assays above

CC(C)NC(=O)[C@H](C)[C@H]1CC[C@@H](C[C@@H](C)n2cc(C#Cc3cccc4ccccc34)nn2)O1
inactive: all assays above

C[C@H](C[C@@H]1CC[C@H]([C@@H](C)C(=O)N(C)Cc2ccccc2)O1)n1cc(C#CCN2CCOCC2)nn1
inactive: all assays above

C[C@H](C[C@@H]1CC[C@H]([C@@H](C)C(=O)N2CCN(CC3CCCO3)CC2)O1)n1cc(C#Cc2ccccc2)nn1 (some centres not stated)
inactive: all assays above

CCN(CC)C(=O)[C@H](C)[C@H]1CC[C@@H](C[C@@H](C)n2cc(C#Cc3cccc4ccccc34)nn2)O1
inactive: all assays above

C[C@H](C[C@@H]1CC[C@H]([C@@H](C)C(=O)N2CCCC2)O1)n1cc(C#Cc2ccc(Oc3ccccc3)cc2)nn1
inactive: all assays above

CCN(CC)C(=O)[C@H](C)[C@H]1CC[C@@H](C[C@@H](C)n2cc(C#Cc3ccc(C(F)(F)F)cc3)nn2)O1
inactive: all assays above

Cc1cccc(NC(=O)NCC#Cc2cn([C@H](C)CC3CCC([C@@H](C)C(=O)N4CCN(CC5CCCO5)CC4)O3)nn2)c1 (single isomer, unassigned)
inactive: all assays above

C[C@H](CC1CCC([C@@H](C)C(=O)N2CCN(CC3CCCO3)CC2)O1)n1cc(C#CCOC(=O)OCc2ccccc2)nn1 (single isomer, unassigned)
inactive: all assays above

CCN(CC)C(=O)[C@H](C)[C@H]1CC[C@@H](C[C@@H](C)n2cc(C#CCOc3ccc(Br)cc3)nn2)O1
inactive: all assays above

CCN(CC)C(=O)[C@H](C)[C@H]1CC[C@@H](C[C@@H](C)n2cc(C#Cc3ccc(-c4ccccc4)cc3)nn2)O1
inactive: all assays above

CCOC(=O)C#Cc1cn([C@H](C)CC2CCC([C@@H](C)C(=O)NC(C)C)O2)nn1 (single isomer, unassigned)
inactive: all assays above

C[C@H](C[C@@H]1CC[C@H]([C@@H](C)C(=O)N2CCCC2)O1)n1cc(C#Cc2cccc3ccccc23)nn1
inactive: all assays above

— ChEMBL document CHEMBL1155099, “Natural products in parallel synthesis: triazole libraries of nonactic acid” (2008)
